Screening results deposited in PubChem BioAssay by Johns Hopkins Ion Channel Center.
A selection: hits, their analogues and other compounds. The true share with any hit is near 3.8%.
Kir21 inh – inhibitors of mouse Kir2.1 inward-rectifier potassium channel | Inward rectifier potassium channel 2 (Mus musculus), P35561 | HEK293-Kir2.1, FluxOR thallium flux fluorescence; hits give low values | B-score at 10 µM | actives 0.85% (n = 310,000) | AID 1672, 2009;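 active = fluorescence ratio B-score at or below minus 3 SD of library scores, with starting-brightness B-score within 2 SD, cut at about -4.2 in these data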;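 note: channel flux triggered by added potassium and thallium sulfate stimulus; B-score of peak minus minimum fluorescence over baseline after thallium stimulus; more negative B-score means stronger Kir2.1 block with less thallium influx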
Target sequence (P35561 whole entry, looked up): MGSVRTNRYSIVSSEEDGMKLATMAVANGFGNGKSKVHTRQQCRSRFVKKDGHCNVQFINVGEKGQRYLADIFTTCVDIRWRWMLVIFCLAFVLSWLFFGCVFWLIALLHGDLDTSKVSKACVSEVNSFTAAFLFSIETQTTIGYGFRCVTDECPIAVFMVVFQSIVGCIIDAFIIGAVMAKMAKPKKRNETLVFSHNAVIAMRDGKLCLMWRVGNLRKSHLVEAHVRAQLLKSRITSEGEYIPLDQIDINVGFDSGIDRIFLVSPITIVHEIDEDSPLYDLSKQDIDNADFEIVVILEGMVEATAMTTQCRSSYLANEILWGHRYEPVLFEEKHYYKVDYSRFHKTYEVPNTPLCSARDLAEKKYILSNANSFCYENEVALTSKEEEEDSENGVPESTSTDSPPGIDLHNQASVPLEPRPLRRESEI
KCNQ1 inh – inhibitors of human KCNQ1 channel, primary screen, cell-based, thallium flux, high-throughput | B-score at 10 µM | Potassium voltage-gated channel subfamily KQT member 1 (Homo sapiens), P51787 | CHO-K1 KCNQ1, FluxOR thallium flux fluorescence; hits give high values | actives 1.3% (n = 310,000);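 active = compounds whose thallium flux B-score, printed positive for inhibition, exceeds three library SD while starting fluorescence stays within three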;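 note: channel opened by potassium depolarization with thallium stimulus after 20 min compound exposure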
KCNK9 inh – KCNK9 potassium channel inhibitors, primary screen, HEK293 cells, thallium flux; FluxOR thallium flux fluorescence; hits give low values; B-score at 10 µM; actives 1.2% (n = 310,000); AID 488922, 2010;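 active = ratio B-score over 3 SD below the library mean, with starting fluorescence within 5 SD of its mean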;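 note: negative B-score means less thallium flux so channel inhibition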
KCNQ1 act – potentiators or activators of KCNQ1 channel, primary screen, cell-based, thallium flux, high-throughput; CHO-K1 KCNQ1, thallium flux FluxOR fluorescence; hits give high values; B-score at 10 µM; actives 0.35% (n = 310,000); AID 2648, 2010;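 active = fluorescence ratio B-score, a plate-corrected score, at least three library SD, with initial intensity B-score within 5 SD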
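assay system = CHO-K1 cells stably expressing KCNQ1 | medium = assay buffer, equal DMSO in all wells | timing = 37 °C overnight plating, 90-min dark dye load, 20-min compound pretreatment | measured by = kinetic FluxOR thallium fluorescence, 10-s 1-Hz baseline, 110-s post-stimulus read | measure = fluorescence change relative to baseline, converted to B score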
hERG rescue – hERG rescue from dofetilide block, primary screen, cell-based, CHO-hERG, FluxOR thallium flux, dofetilide IC70; dofetilide IC70 present; activation (rescue from dofetilide block), less the hit threshold, % at 10 µM; actives 0.51% (n = 310,000); AID 1511, 2009;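 active = activation above the mean of controls blocked by dofetilide plus 5 SD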;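 note: thallium influx through hERG after potassium depolarization seen as dye fluorescence rise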
KCNK3 block – human KCNK3 channel inhibitors, primary screen, CHO cells, FluxOR thallium flux, B-score. Potassium channel subfamily K member 3 (Homo sapiens), O14649. FluxOR fluorescence; hits give low values. B-score at 10 µM. actives 0.84% (n = 340,000). AID 602410, 2012;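 active = B-score under library mean minus 4 SD, starting fluorescence ratio at most library mean plus 5 SD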;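 note: more negative B-score means stronger inhibition of thallium flux through KCNK3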
KCNK9 inh conf – KCNK9 potassium channel inhibitors, confirmation, HEK293 cells, thallium flux, duplicate. shares compounds with KCNK9 inh. FluxOR thallium flux fluorescence. inhibition, % at 10 µM. actives 43% (n = 4,900);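 active = thallium signal inhibited by more than 5 SD of the compound-free buffer control wells, on both duplicate plates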;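 note: 0% = assay buffer control wells without compound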
Kir21 sel – mouse Kir2.1 channel inhibition, confirmation, selectivity assay for KCNK9 modulator project, cell-based, HEK293, thallium flux | shares compounds with KCNK9 inh | Kir2.1 cells, FluxOR thallium flux fluorescence | inhibition, % at 10 µM | actives 4% (n = 4,900) | AID 492993, 2010;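 active = thallium signal drop more than 5 SD beyond the mean of the no-compound control wells, seen in both duplicate plates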;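 note: signal is fluorescence rise after thallium addition divided by baseline fluorescence; plate controls were assay buffer only for no effect and full block by chlorpromazine control for full effect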
HEK293 Tl ctr – thallium flux in non-induced HEK293 cells, confirmation, counter-screen for KCNK9 inhibitor project, cell-based, second counter screen, non-induced KCNK9-HEK293. inhibition, % at 10 µM. actives 40% (n = 4,900). FluxOR thallium flux. shares compounds with KCNK9 inh;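 active = thallium signal drop beyond 5 SD of the untreated control mean, on both duplicate plates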;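 note: plate controls were buffer only IC0 wells for no effect and SID17386958 at its maximal inhibitory level for full effect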
Starred values were filed as active, the others as inactive; i = inactive; x = not tested or not shown.

SMILES | Kir21 inh | KCNQ1 inh | KCNK9 inh | KCNQ1 act | hERG rescue | KCNK3 block | KCNK9 inh conf | Kir21 sel | HEK293 Tl ctr
CCN1C(=O)[C@H]2[C@@H](c3ccc(-c4cccc(Cl)c4)cc3)N[C@@](C)(C(=O)OC)[C@H]2C1=O | 0 | i | i | i | -9.3 | i | x | x | x
Oc1ccccc1C1=NN(c2ccccc2)C(c2ccc(F)cc2)C1 (stereo not drawn) | 2.53 | i | i | i | -5.2 | i | x | x | x
Cc1ccc(Cl)cc1N1CCN(Cc2nc3c(c(=O)[nH]c(=O)n3C)n2Cc2ccccc2F)CC1 | 0.06 | i | -8.81* | i | -16.8 | i | i | i | i
Cn1cc(SCC(=O)N2CCCc3ccccc32)c2ccccc21 | -6.81* | i | i | i | -13.1 | i | i | 38.0%* | i
CCN(Cc1ccccc1)S(=O)(=O)c1ccccc1Br | x | x | x | x | x | i | x | x | x
Cc1ccc(OCCOCCOc2cccc3cccnc23)c(Br)c1 | -1.95 | i | i | i | -10.0 | i | i | i | i
Cc1cc(-c2ccccc2)nc(N/N=C/c2ccc(O)cc2O)n1 | 2.34 | i | -15.3* | i | -17.0 | i | 75.0%* | i | 33.0%*
COc1ccc(-c2cccc(C(=O)Nc3ccccc3C)c2)cc1 | -0.59 | i | i | i | -6.9 | i | x | x | x
COc1cc(OC)c(OC)cc1CN1CCN(c2ccc(F)cc2)CC1 | -0.42 | i | i | i | -9.1 | i | i | i | i
O=C(c1ccc(NS(=O)(=O)c2cccc([N+](=O)[O-])c2)cc1)N1CCN(C(=O)c2ccco2)CC1 | x | x | x | x | x | i | x | x | x
COc1ccc(F)cc1CN1CCN(C(=O)c2ccc(S(=O)(=O)N3CCCCCC3)cc2)CC1 | x | x | x | x | x | i | x | x | x
CCOC(=O)c1c2ccccc2[n+]([O-])n1CCO | 1.32 | i | i | i | -6.6 | i | x | x | x
COc1ccc(N2CCN(C(=O)COC(=O)COc3cc(C)cc(C)c3)CC2)cc1 | 0.56 | i | i | i | -6.1 | i | x | x | x
CCCSc1ccc([C@H]2N[C@@](CC(C)C)(C(=O)OC)[C@H]3C(=O)N(C)C(=O)[C@@H]23)cc1 | 1.65 | i | i | i | -4.6 | i | x | x | x
Nn1c(Cc2cccc3ccccc23)nnc1SCCOc1ccc(Br)cc1 | -1.12 | i | i | i | -3.2 | i | x | x | x
Cc1[nH]c2ccc(C(=O)OC(C)C(=O)N(C)c3ccccc3)cc2c1C (stereo not drawn) | -0.11 | i | i | i | -12.2 | i | x | x | x
Cc1ccsc1C(=O)N1CCN(c2ccccn2)CC1 | 0.41 | i | -8.11* | i | -6.5 | i | i | i | i
O=C(CCOc1ccccc1)N1CCN(S(=O)(=O)c2cccs2)CC1 | 0.45 | i | i | i | -9.4 | i | x | x | x
S=C(Nc1ccc(Br)cc1)NC1CCCC1 | -1.13 | i | i | i | -4.0 | i | x | x | x
COc1ccc(OC)c(-c2csc(NC(=O)C3c4ccccc4Oc4ccccc43)n2)c1 | -0.06 | i | -9.13* | i | -2.6 | i | 36.0%* | i | 32.5%*
COc1cccc(C2C3=C(N=c4s/c(=C\c5ccc(OCC(=O)O)cc5)c(=O)n42)c2ccccc2CC3)c1 (stereo not drawn) | 0.06 | i | i | i | -0.2 | x | i | i | i
Cc1ccccc1OCCn1cc(C(=S)N2CCCC2)c2ccccc21 | -0.79 | i | -9.65* | i | -6.7 | i | i | i | 30.0%*
CCOC(=O)C1=C(C)N(C)C(=O)NC1c1c(C)nn(-c2ccc(C)cc2)c1Cl (stereo not drawn) | -0.05 | i | i | i | -11.8 | i | i | i | i
COc1c(C)cc(Br)cc1C(=O)NC(=S)NCc1ccco1 | 0.28 | i | i | i | -7.5 | i | x | x | x
CCC(=O)N1c2ccc(S(=O)(=O)N3CCN(c4ccccc4Cl)CC3)cc2CC1C (stereo not drawn) | 1.19 | i | i | i | -10.6 | i | x | x | x
SMILES | Kir21 inh | KCNQ1 inh | KCNK9 inh | KCNQ1 act | hERG rescue | KCNK3 block | KCNK9 inh conf | Kir21 sel | HEK293 Tl ctr
Oc1ccc(C2=NN(c3ccccc3)C(c3ccc(F)cc3)C2)cc1 (stereo not drawn) | 0.75 | i | -11.5* | i | -7.4 | i | 42.5%* | i | 36.0%*
COc1ccc(CN2CCN(C(c3ccc(F)cc3)c3ccc(F)cc3)CC2)c(OC)c1OC | -0.16 | i | i | i | -26.6 | i | i | i | i
COc1ccc(C2CC(c3cccs3)=NN2c2ccc(C=O)cc2)cc1 (stereo not drawn) | -5.43 | i | i | i | -9.2 | x | x | x | x
O=[N+]([O-])c1cc(S(=O)(=O)Nc2ccccc2)ccc1NCc1cccnc1 | -1.44 | i | i | i | -7.4 | i | x | x | x
CC1(C)CC1C(=O)Nc1ccc([N+](=O)[O-])cc1Br (stereo not drawn) | -1.6 | i | i | i | -7.3 | i | x | x | x
COc1cccc2c1OC[C@@H](CO)[C@H]2N(C)C(=O)Nc1ccccc1 | 0 | i | i | i | -7.4 | i | x | x | x
COc1ccc(C2=NN(C(=O)c3ccccc3)C(c3ccc(OC)c(OC)c3)C2)cc1OC (stereo not drawn) | -0.46 | i | i | i | -6.7 | i | x | x | x
COc1cccc(C2Oc3ccccc3C3CC(c4cccs4)=NN32)c1 (stereo not drawn) | -0.03 | i | -12.3* | i | -9.3 | i | 60.5%* | i | i
CCCCOc1ccc(C(=O)N/N=C/c2cn[nH]c2-c2ccc(OC)c(OC)c2)cc1 | 0.71 | i | i | i | -15.8 | i | x | x | x
O=C(CN(Cc1ccc(F)cc1)C(=O)CNS(=O)(=O)c1ccc(Cl)cc1)NCC1CCCO1 (stereo not drawn) | 0.77 | i | i | i | -0.3 | i | x | x | x
